In ChEMBL document CHEMBL1153115, “Synthesis, antimalarial activity and cytotoxicity of 4-aminoquinoline-triazine conjugates” (Bioorg Med Chem Lett, 2010):

Experiments:
[1] = Cytotoxicity against pig LLC-PK11 cells; type: cell-based; conditions: Sus scrofa
How it was run: (§1)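 Cytotoxicity was run in parallel on three mammalian lines: LLC-PK11 (pig kidney epithelial cells), HepG2 (human hepatoma cells) and Vero (monkey kidney […]). Compounds with no cytotoxicity up to the highest tested concentration, 48, were recorded as NC.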

HepG2 = assay: Cytotoxicity against human HepG2 cells; type: cell-based; how it was run: as §1
Vero = assay: Cytotoxicity against african green monkey Vero cells; type: cell-based; conditions: Chlorocebus sabaeus; how it was run: as §1
[2] = Selectivity index, IC50 for african green monkey (Cercopithecus aethiops) Vero cells to IC50 for chloroquine-resistant Plasmodium falciparum W2
Plasmodium falciparum [3] = assay: Antiplasmodial activity against chloroquine-sensitive Plasmodium falciparum D6 by LDH release assay; type: functional, organism-based
[4] = Selectivity index, IC50 for african green monkey (Cercopithecus aethiops) Vero cells to IC50 for chloroquine-sensitive Plasmodium falciparum D6; type: functional
How it was run: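 The selectivity index of antimalarial activity was calculated from Vero cell cytotoxicity relative to the antiplasmodial IC50 against each P. falciparum clone (D6 or W2).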

Plasmodium falciparum [5] = assay: Antiplasmodial activity against chloroquine-resistant Plasmodium falciparum W2 by LDH release assay; type: functional, organism-based

Structure (SMILES)	IC50 [1] [nM]	IC50 (HepG2) [nM]	IC50 (Vero) [nM]	Selectivity Index [2]	IC50 (Plasmodium falciparum [3]) [nM]	Selectivity Index [4]	IC50 (Plasmodium falciparum [5]) [nM]
COc1cccc2c1C(=O)c1c(O)c3c(c(O)c1C2=O)C[C@@](O)(C(=O)CO)C[C@@H]3O[C@H]1C[C@H](N)[C@H](O)[C@H](C)O1 [DOXORUBICIN]	850	420	20000				
Clc1ccc2c(NCCCNc3nc(NC4CCCCC4)nc(N4CCCCC4)n3)ccnc2c1	10500	8300	34300	15.4	1740	19.7	2220
C[C@@H]1CC[C@H]2[C@@H](C)C(=O)O[C@@H]3O[C@@]4(C)CC[C@@H]1[C@]32OO4 [ARTEMISININ]				>670	30	>500	25
COc1cc(Nc2nc(NCCCNc3ccnc4cc(Cl)ccc34)nc(N3CCOCC3)n2)cc(OC)c1	8300	25400	32700	148.6	250	130.8	220
